Experimental data from different studies.
Each line is one published result; the experiments were not run side by side.
Sample: plasma

CN1CCN(Cc2ccc(NC(=O)c3cncc(C#Cc4cnc(N)c5ncccc45)c3)cc2C(F)(F)F)CC1 — half-life (rat; intravenous; 2 mg/kg): 3.4 h
[2H]C([2H])(c1cc(F)c(F)cc1F)n1c(=O)n(Cc2ncn(C)n2)c(=O)[nH]/c1=N\c1cc2cn(C)nc2cc1Cl — half-life (male Sprague-Dawley rat; oral; 25 mg/kg): 4.16 h
N=c1c2c(-c3ccccc3)c(-c3ccccc3)n(Cc3ccccc3)c2ncn1[C@H]1CC[C@H](O)CC1 — half-life (male Sprague-Dawley rat; intravenous; 2 mg/kg; single dose): 8.9 h
CCCC[C@@H]1NC(=O)[C@H](Cc2ccc(O)cc2)NC(=O)[C@@H]2CCCN2C(=O)[C@H](CC(=O)O)NC(=O)[C@H](C)NC(=O)[C@H](Cc2ccccc2)NC(=O)[C@@H]2CSCCC(=O)N3CN(CN(C3)C(=O)CCSC[C@H](NC(C)=O)C(=O)N[C@@H](CC(C)(C)C)C(=O)N[C@@H](CCC(=O)O)C(=O)N[C@@H](CCC(=O)O)C(=O)N[C@H](CCCCNC(=O)CCc3cn(CCOCCOCCOCCN(CCOCCOCCOCCC(=O)N[C@H]4CSCCC(=O)N5CN6CN(C5)C(=O)CCSC[C@H](NC(=O)[C@@H](CC(=O)O)NC(=O)[C@H](Cc5cccc7ccccc57)NC(=O)[C@@H]5CCCN5C4=O)C(=O)N[C@@H](CCSC)C(=O)N[C@@H](CCCCNC(=N)N)C(=O)N[C@@H](CC(=O)O)C(=O)N[C@@H](Cc4c[nH]c5ccccc45)C(=O)N[C@@H](CO)C(=O)N[C@@H]([C@@H](C)O)C(=O)N4CCC[C@H]4C(=O)N4C[C@H](O)C[C@H]4C(=O)N[C@@H](Cc4c[nH]c5ccccc45)C(=O)N[C@H](C(N)=O)CSCCC6=O)CCOCCOCCOCCn4cc(CCC(=O)NCCCC[C@H]5NC(=O)[C@H](CCC(=O)O)NC(=O)[C@H](CCC(=O)O)NC(=O)[C@H](CC(C)(C)C)NC(=O)[C@@H](NC(C)=O)CSCCC(=O)N6CN7CN(C6)C(=O)CCSC[C@H](NC(=O)[C@H](Cc6ccc(O)cc6)NC(=O)[C@@H]6CCCN6C5=O)C(=O)N[C@@H](Cc5ccccc5)C(=O)N[C@@H](C)C(=O)N[C@@H](CC(=O)O)C(=O)N5CCC[C@H]5C(=O)N[C@@H](Cc5ccc(O)cc5)C(=O)N[C@@H](CCCC)C(=O)N[C@H](C(N)=O)CSCCC7=O)nn4)nn3)C(=O)N3CCC[C@H]3C(=O)N[C@@H](Cc3ccc(O)cc3)C(=O)N2)C(=O)CCSC[C@@H](C(N)=O)NC1=O — half-life (rat; intravenous; 2 mg/kg): 2.1 h
Cn1cnc(Cn2c(=O)[nH]/c(=N\c3cc4cn(C)nc4cc3Cl)n(Cc3cc(F)c(F)cc3F)c2=O)n1 — half-life (male Sprague-Dawley rat; oral; 25 mg/kg): 3.86 h
O=C([O-])C(=O)[O-].[NH-][C@@H]1CCCC[C@H]1[NH-].[Pt+4] (relative stereo) — half-life (rat; oral; 10 mg/kg): 1.53 h
CCCC[C@@H]1NC(=O)[C@H](Cc2ccc(O)cc2)NC(=O)[C@@H]2CCCN2C(=O)[C@H](CC(=O)O)NC(=O)[C@H](C)NC(=O)[C@H](Cc2ccccc2)NC(=O)[C@@H]2CSCCC(=O)N3CN(CN(C3)C(=O)CCSC[C@@H](C(=O)N[C@@H](CNC(=O)CCc3cn(CCOCCOCCOCCN(CCOCCOCCOCCC(=O)N[C@H]4CSCCC(=O)N5CN6CN(C5)C(=O)CCSC[C@H](NC(=O)[C@@H](CC(=O)O)NC(=O)[C@H](Cc5cccc7ccccc57)NC(=O)[C@@H]5CCCN5C4=O)C(=O)N[C@@H](CCSC)C(=O)N[C@@H](CCCCNC(=N)N)C(=O)N[C@@H](CC(=O)O)C(=O)N[C@@H](Cc4c[nH]c5ccccc45)C(=O)N[C@@H](CO)C(=O)N[C@@H]([C@@H](C)O)C(=O)N4CCC[C@H]4C(=O)N4C[C@H](O)C[C@H]4C(=O)N[C@@H](Cc4c[nH]c5ccccc45)C(=O)N[C@H](C(N)=O)CSCCC6=O)CCOCCOCCOCCn4cc(CCC(=O)NC[C@H](NC(=O)[C@@H]5CSCCC(=O)N6CN7CN(C6)C(=O)CCSC[C@H](NC(=O)[C@H](Cc6ccc(O)cc6)NC(=O)[C@@H]6CCCN6C(=O)[C@@H](C)NC(=O)[C@H](CCC(=O)O)NC(=O)[C@@H]6CCCN6C(=O)[C@H](CC(C)(C)C)NC(=O)[C@@H](NC(C)=O)CSCCC7=O)C(=O)N[C@@H](Cc6ccccc6)C(=O)N[C@@H](C)C(=O)N[C@@H](CC(=O)O)C(=O)N6CCC[C@H]6C(=O)N[C@@H](Cc6ccc(O)cc6)C(=O)N[C@@H](CCCC)C(=O)N5)C(N)=O)nn4)nn3)C(N)=O)NC1=O)C(=O)CCSC[C@H](NC(C)=O)C(=O)N[C@@H](CC(C)(C)C)C(=O)N1CCC[C@H]1C(=O)N[C@@H](CCC(=O)O)C(=O)N[C@H](C)C(=O)N1CCC[C@H]1C(=O)N[C@@H](Cc1ccc(O)cc1)C(=O)N2 — half-life (rat; intravenous; 2 mg/kg): 3.6 h
CC(=O)N[C@@H](C)C(=O)N[C@H]1CSSC[C@@H](C(=O)O)NC(=O)[C@H](Cc2ccccc2)NC(=O)[C@@H]2CCCN2C(=O)[C@H](Cc2c[nH]c3ccccc23)NC(=O)[C@H](CC(C)C)NC(=O)[C@H](CC(C)C)NC(=O)[C@H](CC(=O)O)NC(=O)[C@H](Cc2ccccc2)NC(=O)[C@H](Cc2c[nH]cn2)NC(=O)[C@H]([C@@H](C)O)NC(=O)[C@H](Cc2ccccc2)NC1=O — half-life (male Sprague-Dawley rat; intravenous): 0.0303 h
Cl.Cl.O=C(CCN1CCCCC1)c1ccc(-c2ccc(C(=O)CCN3CCCCC3)cc2)cc1 — half-life (Sprague-Dawley rat; oral; 50 mg/kg): 7.54 h
CCCCCn1nc(C(=O)Nc2cccc3ccccc23)c2ccccc21 — half-life (male Long-Evans rat; intraperitoneal; 3 mg/kg): 5.4 h
COC(=O)C(NC(=O)c1cn(CCCCCF)c2ccccc12)C(C)(C)C (centres unmarked) — half-life (male Sprague-Dawley rat; subcutaneous; 100 µg/kg): 10.3 h
Cc1ncc(C)n2nc(/C=C/c3nc(N4CCCC4)cc(N4CCOCC4)n3)nc12 — half-life (male Sprague-Dawley rat; oral; 0.3 mg/kg): 6 h
[2H]C([2H])([2H])n1cc2cc(Nc3nc(=O)n(Cc4ncn(C)n4)c(=O)n3Cc3cc(F)c(F)cc3F)c(Cl)cc2n1 — half-life (male Sprague-Dawley rat; oral; 25 mg/kg): 3.39 h
O=C(Nc1cccnn1)N1CCN([C@@H]2CCOc3cc(C(F)(F)F)ccc32)CC1 — half-life (male Sprague-Dawley rat; oral; 0.3 mg/kg): 3.3 h
